Compound activity as filed in PubChem BioAssay.
Only some compounds are listed: those with a hit (about 2.2% of all), similar ones and a draw of the others.
Rtt109 HAT inh – inhibitors of C. albicans Rtt109/Vps75 HAT, primary screen, biochemical, ThioGlo CoA-SH fluorescence, plate reader. Histone acetyltransferase RTT109 (Candida albicans (strain SC5314 / ATCC MYA-2876)), …. purified Rtt109/Vps75, 4 h. inhibition, % at 34.9 µM. 0.16% of 330,000 active;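 active = inhibition of at least 50% in every replicate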
CAL PDZ FP-1 – CAL PDZ peptide-binding inhibitors, primary screen, biochemical, fluorescence polarization, Cer-tagged CAL PDZ, HTS. purified CAL PDZ, TMR-peptide fluorescence polarization, 1 h. inhibition, % at 20 µM. 0.02% of 330,000 active. AID 504414, 2011;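 active = highest replicate inhibition of at least 40%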;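 note: plate controls were DMSO neutral control wells for no effect and unlabeled competitor peptide control wells for full effect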
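System: tagged CAL PDZ domain. Schedule: 1 h room-temperature incubation prior to read. Signal: fluorescence polarization (mP). Measure: percent inhibition from loss of millipolarization.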
dFosB act-1 – activators of delta FosB homodimer, primary screen, biochemical, fluorescence polarization, TAMRA-CDK5 oligo, single point | 0.99% of 340,000 active | activation, % at 25 µM | Protein FosB (Mus musculus), P13346 | purified delta FosB; percent of positive-control signal above neutral wells;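 active = mean activation above about 17%, with every replicate also reaching it, limit read from the data, passing the limit was not always enough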
Dyrk1A ADPGlo – rat Dyrk1A kinase inhibitors, primary screen, biochemical, single point, plate reader; inhibition, % at 12.5 µM; 0.43% of 310,000 active; Dual specificity tyrosine-phosphorylation-regulated kinase 1A (Rattus norvegicus), Q63470; ADP-Glo luminescence, NFATc1 peptide; in the data active = inhibition above about 50%;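 note: plate controls were vehicle with enzyme for no effect and no enzyme for full effect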
CAL PDZ FP-2 – untagged CAL PDZ binding inhibitors, primary screen, biochemical, fluorescence polarization, HTS. Golgi-associated PDZ and coiled-coil motif-containing protein (Homo sapiens), Q9HD26. 0.92% of 300,000 active. inhibition, % at 24.9 µM. AID 602252, 2012. purified CAL PDZ, TMR-peptide fluorescence polarization, 1 h;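 active = mean inhibition of at least 30% with at least half of replicates also reaching 30%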;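 note: 0% = DMSO neutral control and 100% = excess unlabeled competitor peptide PRC23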
CDK5 p35 inh – inhibitors of human CDK5/p35 kinase, primary screen, biochemical, single concentration; Cyclin-dependent kinase 5 (Homo sapiens) + Cyclin-dependent kinase 5 activator 1 (Homo …; Recombinant CDK5/p35, ADP-Glo luminescence, 60 min; inhibition, % at 10 µM; 0.01% of 330,000 active;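 active = highest replicate inhibition of at least 50% and at least 75% of replicates reaching 50%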;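 note: plate controls were DMSO neutral control for no effect and GW8510 at 10 µM for full effect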
Target sequence (Q00535 whole entry, looked up): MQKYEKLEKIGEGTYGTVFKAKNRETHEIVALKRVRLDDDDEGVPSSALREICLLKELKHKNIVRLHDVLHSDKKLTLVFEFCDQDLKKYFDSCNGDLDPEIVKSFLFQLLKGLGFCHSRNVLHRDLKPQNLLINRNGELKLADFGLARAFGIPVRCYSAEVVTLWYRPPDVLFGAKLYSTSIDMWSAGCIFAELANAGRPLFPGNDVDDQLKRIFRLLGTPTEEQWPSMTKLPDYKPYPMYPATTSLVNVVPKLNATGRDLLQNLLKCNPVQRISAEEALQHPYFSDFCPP
Target sequence (Q15078 whole entry, looked up): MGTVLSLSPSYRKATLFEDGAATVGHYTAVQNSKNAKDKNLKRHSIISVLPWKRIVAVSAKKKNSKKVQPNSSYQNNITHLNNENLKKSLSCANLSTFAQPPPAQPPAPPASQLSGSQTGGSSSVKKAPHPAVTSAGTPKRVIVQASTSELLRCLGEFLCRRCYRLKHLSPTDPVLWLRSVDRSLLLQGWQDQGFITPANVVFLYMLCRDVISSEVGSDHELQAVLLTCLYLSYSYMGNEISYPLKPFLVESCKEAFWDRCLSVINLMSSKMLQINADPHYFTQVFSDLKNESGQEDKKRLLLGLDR
dFosB act-2 – activators of mouse delta FosB DNA binding, confirmation, biochemical, fluorescence polarization, TAMRA-CDK5 oligo, cherry-picked samples; shares compounds with dFosB act-1; purified delta FosB; normalised: neutral wells 0, positive control 100; activation, % at 24.9 µM; 2,400 tested, under 10 active; AID 588690, 2011;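 active = highest replicate activation at or above 34% and every replicate reaching that threshold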;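 note: higher polarization means more probe DNA bound by delta FosB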
* = called active by the depositor; . = no result given.

SMILES	Rtt109 HAT inh	CAL PDZ FP-1	dFosB act-1	Dyrk1A ADPGlo	CAL PDZ FP-2	CDK5 p35 inh	dFosB act-2
Cc1ccc(C)c2c1[nH]c1ccc([N+](=O)[O-])cc12	4	-1	21*	29	-1	12	0
COc1ccc2nc(N(CCN(C)C)C(=O)c3ccc(C(=O)c4ccccc4)cc3)sc2c1	17	-1	31*	0	9	0	0
CC(C)c1nc2sc3c(SCC(N)=O)ncnc3c2c2c1CCC2	-5	0	-12	7	-4	-1	.
Cc1ccccc1Cn1c(=O)n(-c2ccccc2)c(=O)c2ccc(C(=O)NCc3ccco3)cc21	0	0	45*	-7	.	0	1
Cc1cc2nc(-c3ccc(SCC(=O)Nc4nccs4)nc3)[nH]c2cc1C	7	-1	58*	-11	-3	1	-2
COC(=O)c1nn(-c2ccccc2)nc1-c1nn(-c2ccccc2)nc1C(=O)OC	-6	-2	23*	0	-5	0	3
Nc1nc(CN2CCc3ccccc3C2)nc(Nc2ccccc2)n1	8	-3	27*	2	-1	1	8
O=C(N/N=C/c1ccnc2ccccc12)c1ccccc1O	8	-3	-9	9	-2	0	.
NC(=O)C1CCN(C(=O)c2ccc3c(=O)n(Cc4ccco4)c(SCC(=O)c4ccccc4)nc3c2)CC1	0	-4	36*	-5	-3	2	2
Cc1cc(NC(=O)CSc2nc(N)c(NC(=O)c3ccccc3F)c(=O)[nH]2)no1	-4	-3	22*	-7	1	0	6
Cc1ccc(S(=O)(=O)CCN2C=CC(C(F)(F)F)=NCC2)cc1	-21	1	-9	3	.	0	.
Cc1cccc(OCC(=O)N/N=C\C=C\c2ccc3c(c2)OCO3)c1C	-5	0	38*	13	.	-4	1
COc1ccc(CCC(=O)OCC(=O)N(C)c2c(N)n(Cc3ccccc3)c(=O)[nH]c2=O)cc1	-3	-3	-4	0	-2	2	.
CC(=O)c1ccc(OCCNS(=O)(=O)c2ccc(-n3cnnn3)cc2)cc1	-2	-2	-1	-2	2	1	.
CCN(CC)S(=O)(=O)c1ccc(O)c(C(=O)OCC(=O)N2c3ccccc3CC2C)c1 (stereo not given)	-5	-1	-4	0	1	0	.
Clc1cccc(-c2ccnc3nc(-n4cccc4)nn23)c1	1	-1	37*	-3	.	0	-2
Cc1noc(C)c1CSCC(=O)N(C)CC(=O)Nc1ccccc1Br	-5	-1	0	3	-2	0	.
O=C(Cc1ccc(-n2c(=O)c3sccc3n(CC(=O)Nc3ccccc3F)c2=O)cc1)NCc1ccco1	4	0	52*	0	-5	0	5
Cc1ccc(C)c(Cn2c(=O)n(-c3ccc(CC(=O)NCc4ccco4)cc3)c(=O)c3sccc32)c1	0	-1	30*	0	-14	-1	-1
CCNC1CCC(Nc2ccnc3cc(Cl)ccc23)CC1 (stereo not given)	-8	-1	20*	4	-4	0	6
COc1ccc(OC)c(NC(=O)Cn2cc(C#N)c3cc(Br)ccc32)c1	-17	0	26*	0	.	1	3
CCOC(=O)c1cc(C(=O)OCC)c(=O)[nH]c1C	6	0	1	0	1	-1	.
